# Experiments:
# Streptococcus pneumoniae [1] = test: Antibacterial activity against Streptococcus pneumoniae M316 overexpressing patA, patB and inactivated patA with single mutation by standardized agar doubling dilution method in presence of 20 ug/ml reserpine efflux pump inhibitor; format: functional
# Procedure, shortened: (§1)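 MICs were determined by BSAC agar doubling dilution in the presence of reserpine at 20 μg/ml. Strains were grown in BHI broth for 24 h at 37°C in 5% CO2, with R6 as control. Synergy was defined as an MIC drop of ≥2 dilutions with the inhibitor.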
# Streptococcus pneumoniae [2] = test: Antibacterial activity against fluoroquinolone, dye-susceptible Streptococcus pneumoniae by standardized agar doubling dilution method; format: functional
# Procedure, shortened: (§2)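 MIC by agar doubling dilution following BSAC guidelines. Strains grown in brain heart infusion broth 24 h at 37°C in 5% CO2. Where an efflux pump inhibitor applies, MIC redetermined with reserpine at 20 μg/ml or sodium orthovanadate at 50 μM. Synergy taken as a fall in MIC of ≥2 dilutions with inhibitor present. Dye resistance defined relative to R6 (both dyes ≥2 dilutions higher).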
# Streptococcus pneumoniae [3] = test: Antibacterial activity against Streptococcus pneumoniae M305 overexpressing patA, patB and inactivated patB with single mutation by standardized agar doubling dilution method in presence of 20 ug/ml reserpine efflux pump inhibitor; format: functional
# Procedure, shortened: (§3)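 MICs determined by BSAC standardized agar doubling dilution. Strains were grown in brain heart infusion broth for 24 h at 37°C in 5% CO2. Inhibitor arms had reserpine at 20 μg/ml or sodium orthovanadate at 50 μM in the agar. Mutants were made by transforming magellan2 insertion amplimers into clinical isolates and selecting on spectinomycin 100 mg/liter, with a no-DNA spontaneous-mutation control.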
# Streptococcus pneumoniae [4] = test: Antibacterial activity against Streptococcus pneumoniae M307 overexpressing patA, patB and inactivated patB with single mutation by standardized agar doubling dilution method in presence of 50 uM sodium orthovanadate efflux pump inhibitor; format: functional; procedure, shortened: as §3
# Streptococcus pneumoniae [5] = test: Antibacterial activity against fluoroquinolone, dye-resistant Streptococcus pneumoniae M74 overexpressing patA, patB by standardized agar doubling dilution method; format: functional; procedure, shortened: as §2
# Streptococcus pneumoniae [6] = test: Antibacterial activity against Streptococcus pneumoniae M305 overexpressing patA, patB and inactivated patB with single mutation by standardized agar doubling dilution method; format: functional; procedure, shortened: as §3
# Streptococcus pneumoniae [7] = test: Antibacterial activity against fluoroquinolone, dye-susceptible Streptococcus pneumoniae M295 S overexpressing patA, patB by standardized agar doubling dilution method in presence of 50 uM sodium orthovanadate efflux pump inhibitor; format: functional
# Procedure, shortened: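 MIC by agar doubling dilution per BSAC guidelines; strains pregrown in brain heart infusion broth 24 h, 37°C, 5% CO2. MICs measured alone and with efflux pump inhibitors reserpine (20 μg/ml) or sodium orthovanadate (50 μM); synergy defined as ≥2-dilution MIC reduction in presence of inhibitor.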
# Streptococcus pneumoniae [8] = test: Antibacterial activity against Streptococcus pneumoniae M303 overexpressing patA, patB and inactivated patA with single mutation by standardized agar doubling dilution method in presence of 50 uM sodium orthovanadate efflux pump inhibitor; format: functional; procedure, shortened: as §3
# Streptococcus pneumoniae [9] = test: Antibacterial activity against fluoroquinolone-resistant Streptococcus pneumoniae M79 FQ-R overexpressing patA, patB by standardized agar doubling dilution method in presence of 20 ug/ml reserpine efflux pump inhibitor; format: functional
# Procedure, shortened: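 Clinical S. pneumoniae isolates grown in BHI broth 24 h at 37°C in 5% CO2. MICs by agar doubling dilution per BSAC guidelines, alone or with efflux inhibitor reserpine (20 μg/ml) or sodium orthovanadate (50 μM). Synergy defined as ≥2-dilution MIC reduction in presence of inhibitor.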
# Streptococcus pneumoniae [10] = test: Antibacterial activity against Streptococcus pneumoniae M45B overexpressing patA, patB and inactivated patB with single mutation by standardized agar doubling dilution method in presence of 20 ug/ml reserpine efflux pump inhibitor; format: functional; procedure, shortened: as §1
# Streptococcus pneumoniae [11] = test: Antibacterial activity against Streptococcus pneumoniae M315 overexpressing patA, patB and inactivated patA with single mutation by standardized agar doubling dilution method in presence of 20 ug/ml reserpine efflux pump inhibitor; format: functional; procedure, shortened: as §3
# Streptococcus pneumoniae [12] = test: Antibacterial activity against fluoroquinolone, dye-resistant Streptococcus pneumoniae M297 overexpressing patA, patB by standardized agar doubling dilution method in presence of 50 uM sodium orthovanadate efflux pump inhibitor; format: functional; procedure, shortened: as §2
# Streptococcus pneumoniae [13] = test: Antibacterial activity against Streptococcus pneumoniae M303 overexpressing patA, patB and inactivated patA with single mutation by standardized agar doubling dilution method in presence of 20 ug/ml reserpine efflux pump inhibitor; format: functional; procedure, shortened: as §3
# Streptococcus pneumoniae [14] = test: Antibacterial activity against Streptococcus pneumoniae M310 overexpressing patA, patB and inactivated patB with single mutation by standardized agar doubling dilution method in presence of 20 ug/ml reserpine efflux pump inhibitor; format: functional; procedure, shortened: as §3
# Streptococcus pneumoniae [15] = test: Antibacterial activity against fluoroquinolone, dye-susceptible Streptococcus pneumoniae M295 S overexpressing patA, patB by standardized agar doubling dilution method in presence of 20 ug/ml reserpine efflux pump inhibitor; format: functional; procedure, shortened: as §2
# Streptococcus pneumoniae [16] = test: Antibacterial activity against Streptococcus pneumoniae M86A overexpressing patA, patB and inactivated patA with single mutation by standardized agar doubling dilution method in presence of 20 ug/ml reserpine efflux pump inhibitor; format: functional; procedure, shortened: as §1
# Streptococcus pneumoniae [17] = test: Antibacterial activity against Streptococcus pneumoniae M86B overexpressing patA, patB and inactivated patB with single mutation by standardized agar doubling dilution method in presence of 20 ug/ml reserpine efflux pump inhibitor; format: functional; procedure, shortened: as §1
# Streptococcus pneumoniae [18] = test: Antibacterial activity against wild-type Streptococcus pneumoniae R6 by standardized agar doubling dilution method in presence of 20 ug/ml reserpine efflux pump inhibitor
# Streptococcus pneumoniae [19] = test: Antibacterial activity against fluoroquinolone, dye-resistant Streptococcus pneumoniae M296 overexpressing patA, patB by standardized agar doubling dilution method in presence of 20 ug/ml reserpine efflux pump inhibitor; format: functional; procedure, shortened: as §2
# Streptococcus pneumoniae [20] = test: Antibacterial activity against fluoroquinolone, dye-resistant Streptococcus pneumoniae M86 overexpressing patA, patB by standardized agar doubling dilution method in presence of 20 ug/ml reserpine efflux pump inhibitor; format: functional; procedure, shortened: as §2
# Streptococcus pneumoniae [21] = test: Antibacterial activity against wild type Streptococcus pneumoniae R6 by standardized agar doubling dilution method in presence of 20 ug/ml reserpine efflux pump inhibitor; format: functional; procedure, shortened: as §2
# Streptococcus pneumoniae [22] = test: Antibacterial activity against fluoroquinolone, dye-resistant Streptococcus pneumoniae M86 overexpressing patA, patB by standardized agar doubling dilution method in presence of 50 uM sodium orthovanadate efflux pump inhibitor; format: functional; procedure, shortened: as §2
# Streptococcus pneumoniae [23] = test: Antibacterial activity against Streptococcus pneumoniae M86B overexpressing patA, patB and inactivated patB with single mutation by standardized agar doubling dilution method in presence of 50 uM sodium orthovanadate efflux pump inhibitor; format: functional
# Procedure, shortened: (§4)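 MICs were determined by BSAC agar doubling dilution in the presence of sodium orthovanadate at 50 μM. Cultures were grown in BHI broth for 24 h at 37°C in 5% CO2, with R6 as control. Synergy was defined as an MIC reduction of ≥2 dilutions with the inhibitor present.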
# Streptococcus pneumoniae [24] = test: Antibacterial activity against wild type Streptococcus pneumoniae R6 by standardized agar doubling dilution method; format: functional; procedure, shortened: as §2
# Streptococcus pneumoniae [25] = test: Antibacterial activity against dye-resistant Streptococcus pneumoniae M55 DR overexpressing patA, patB by standardized agar doubling dilution method in presence of 50 uM sodium orthovanadate efflux pump inhibitor; format: functional; procedure, shortened: as §2
# Streptococcus pneumoniae [26] = test: Antibacterial activity against wild type Streptococcus pneumoniae M3 NCTC 7466 type 2 by standardized agar doubling dilution method in presence of 20 ug/ml reserpine efflux pump inhibitor; format: functional; procedure, shortened: as §2
# Streptococcus pneumoniae [27] = test: Antibacterial activity against Streptococcus pneumoniae M86A overexpressing patA, patB and inactivated patA with single mutation by standardized agar doubling dilution method in presence of 50 uM sodium orthovanadate efflux pump inhibitor; format: functional; procedure, shortened: as §4
Compound,MIC (Streptococcus pneumoniae [1]) [µg/mL],MIC90 (Streptococcus pneumoniae [2]) [µg/mL],MIC (Streptococcus pneumoniae [3]) [µg/mL],MIC (Streptococcus pneumoniae [4]) [µg/mL],MIC (Streptococcus pneumoniae [5]) [µg/mL],MIC (Streptococcus pneumoniae [6]) [µg/mL],MIC (Streptococcus pneumoniae [7]) [µg/mL],MIC (Streptococcus pneumoniae [8]) [µg/mL],MIC (Streptococcus pneumoniae [9]) [µg/mL],MIC (Streptococcus pneumoniae [10]) [µg/mL],MIC (Streptococcus pneumoniae [11]) [µg/mL],MIC (Streptococcus pneumoniae [12]) [µg/mL],MIC (Streptococcus pneumoniae [13]) [µg/mL],MIC (Streptococcus pneumoniae [14]) [µg/mL],further results
O=C(O)c1cn(C2CC2)c2cc(N3CCNCC3)c(F)cc2c1=O [CIPROFLOXACIN],8,0.25,8,8,64,8,0.25,0.12,32,1,1,8,1,1,MIC (Streptococcus pneumoniae [2]): 0.25 µg/mL
CC[n+]1c(-c2ccccc2)c2cc(N)ccc2c2ccc(N)cc21.[Br-] [HOMIDIUM BROMIDE],0.5,2,0.5,2,4,0.5,0.5,1,0.5,0.5,0.12,1,0.5,0.5,MIC (Streptococcus pneumoniae [15]): 0.25 µg/mL; MIC (Streptococcus pneumoniae [16]): 0.5 µg/mL; MIC (Streptococcus pneumoniae [17]): 0.5 µg/mL; MIC (Streptococcus pneumoniae [18]): 0.25 µg/mL; MIC (Streptococcus pneumoniae [19]): 0.5 µg/mL; MIC (Streptococcus pneumoniae [20]): 0.5 µg/mL; MIC (Streptococcus pneumoniae [21]): 0.3 µg/mL; MIC (Streptococcus pneumoniae [22]): 0.5 µg/mL; MIC (Streptococcus pneumoniae [23]): 0.5 µg/mL; MIC (Streptococcus pneumoniae [24]): 1 µg/mL; MIC (Streptococcus pneumoniae [25]): 1 µg/mL; MIC (Streptococcus pneumoniae [26]): 0.5 µg/mL; MIC (Streptococcus pneumoniae [27]): 0.5 µg/mL

# — ChEMBL document CHEMBL1687824, “Overexpression of patA and patB, which encode ABC transporters, is associated with fluoroquinolone resistance in clinical isolates of Streptococcus pneumoniae” (2011)
